Test results published in ChEMBL document CHEMBL1782036, “Atovaquone derivatives as potent cytotoxic and apoptosis inducing agents” (Bioorg Med Chem Lett, 2009).
Active and inactive are the calls of the source. The rule behind the calls is not given here.

Tests used:
[1] = test system: DU-145; test: Growth inhibition of human DU145 cells after 72 hrs by MTT assay; format: functional, cell-based; conditions: DU-145, 72 h
How it was run: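 Du145 human prostate carcinoma cells were screened by MTT cell-growth inhibition assay. IC50 values are means of three experiments.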

[2] = test system: DU-145; test: Induction of apoptosis in human DU145 cells at 10 uM after 72 hrs by AnnexinV conjugated 7- AAD staining by flow cytometry; format: functional, cell-based
How it was run: (§1)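 Du145 cells were treated for 72 h and stained with Annexin V conjugate plus 7-AAD. Flow cytometry read PS externalization and membrane integrity, scoring cells as live (double negative), early apoptotic, or late apoptotic/necrotic (double positive). Untreated cells served as the control.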

[3] = test system: IMR-90; test: Antiproliferative activity against human IMR90 cells after 72 hrs by MTT assay; format: cell-based; conditions: IMR-90, 72 h
[4] = test system: A549; test: Antiproliferative activity against human A549 cells after 72 hrs by MTT assay; format: functional, cell-based; conditions: A549, 72 h
[5] = test system: HeLa; test: Antiproliferative activity against human HeLa cells after 72 hrs by MTT assay; format: functional, cell-based
[6] = test system: HepG2; test: Antiproliferative activity against human HepG2 cells after 72 hrs by MTT assay; format: functional, cell-based; conditions: HepG2, 72 h
[7] = test system: HT-1080; test: Antiproliferative activity against human HT1080 cells after 72 hrs by MTT assay; format: functional, cell-based; conditions: HT-1080, 72 h
[8] = test system: HT-29; test: Antiproliferative activity against human HT-29 cells after 72 hrs by MTT assay; format: functional, cell-based; conditions: HT-29, 72 h
[9] = test system: KB; test: Antiproliferative activity against human KB cells after 72 hrs by MTT assay; format: functional, cell-based
[10] = Antiproliferative activity against human L78 cells after 72 hrs by MTT assay; format: functional, cell-based; conditions: L78, 72 h
[11] = test system: MCF7; test: Antiproliferative activity against human MCF7 cells after 72 hrs by MTT assay; format: functional, cell-based; conditions: MCF7, 72 h
[12] = test system: MOLT-4; test: Antiproliferative activity against human MOLT4 cells after 72 hrs by MTT assay; format: functional, cell-based; conditions: MOLT-4, 72 h
[13] = test system: OS-RC-2; test: Antiproliferative activity against human OS-RC2 cells after 72 hrs by MTT assay; format: functional, cell-based; conditions: OS-RC-2, 72 h
[14] = test system: SGC-7901; test: Antiproliferative activity against human SGC7901 cells after 72 hrs by MTT assay; format: functional, cell-based; conditions: SGC-7901, 72 h
[15] = test system: U-251; test: Antiproliferative activity against human U251 cells after 72 hrs by MTT assay; format: functional, cell-based; conditions: U-251, 72 h
[16] = test system: DU-145; test: Induction of apoptosis in human DU145 cells at 5 uM after 72 hrs by AnnexinV conjugated 7- AAD staining by flow cytometry; format: functional, cell-based; how it was run: as §1
[17] = test system: DU-145; test: Induction of apoptosis in human DU145 cells assessed as caspase-9 activation at 1 to 10 uM after 24 hrs by Western blot analysis; format: functional, cell-based
How it was run: (§2)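 Du145 lysates from dose-ranging treatment were analysed by Western blot for activation of caspase 9 and caspase 3.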

[18] = test system: DU-145; test: Induction of apoptosis in human DU145 cells assessed as caspase-3 activation at 1 to 10 uM after 24 hrs by Western blot analysis; format: functional, cell-based; how it was run: as §2
[19] = test system: DU-145; test: Induction of chromatin condensation in human DU145 cells at 20 uM by Hoechst 33342 staining by fluorescent microscopy; format: functional, cell-based
How it was run: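 Du145 cells were exposed for 24 h, with 0.2% DMSO as the vehicle control. Nuclei were stained with Hoechst 33342 and viewed by fluorescence microscopy at 100× for chromatin condensation and nuclear shrinkage.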

[20] = test system: DU-145; test: Induction of apoptosis in human DU145 cells at 10 uM assessed as live cell level after 72 hrs by AnnexinV conjugated 7- AAD staining by flow cytometry; format: functional; how it was run: as §1
[21] = test system: DU-145; test: Induction of apoptosis in human DU145 cells at 10 uM assessed as early apoptosis level after 72 hrs by AnnexinV conjugated 7- AAD staining by flow cytometry; format: functional; how it was run: as §1
[22] = test system: DU-145; test: Induction of apoptosis in human DU145 cells at 10 uM assessed as dead cell level after 72 hrs by AnnexinV conjugated 7- AAD staining by flow cytometry; format: functional
How it was run: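 Du145 human prostate carcinoma cells exposed to compound for 72 h, then stained with Annexin V and 7-AAD and analysed by flow cytometry. Annexin V detects phosphatidylserine externalised to the outer membrane leaflet, and 7-AAD enters only membrane-compromised cells. Dead cells were those positive for both stains. Untreated cells served as control.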

Question: For `O=C1C=C(N2CCN(c3ccccc3)CC2)C(=O)c2c(O)cccc21`, which IC50 [1] is on record?
Answer: 2.8 µM

Question: And the Activity [2]?
Answer: Active

Question: What about the IC50 [3] of the same molecule?
Answer: > 50 µM

Question: And the IC50 [4]?
Answer: 4.2 µM

Question: What about the IC50 [5] of the same molecule?
Answer: 6.9 µM

Question: And the IC50 [6]?
Answer: 5.4 µM

Question: What about the IC50 [7] of the same molecule?
Answer: 8.2 µM

Question: And the IC50 [8]?
Answer: 2.9 µM

Question: What about the IC50 [9] of the same molecule?
Answer: 7 µM

Question: And the IC50 [10]?
Answer: 3.6 µM

Question: And the IC50 [11]?
Answer: 5.2 µM

Question: What about the IC50 [12] of the same molecule?
Answer: > 50 µM

Question: And the IC50 [13]?
Answer: 1.5 µM

Question: And the IC50 [14]?
Answer: 3.7 µM

Question: What about the IC50 [15] of the same molecule?
Answer: 6.1 µM

Question: And the Activity [16]?
Answer: Active

Question: And the Activity [17]?
Answer: Dose-dependent effect

Question: And the Activity [18]?
Answer: Dose-dependent effect

Question: And the Activity [19]?
Answer: Active

Question: And the Activity [20]?
Answer: 2.8%

Question: And the Activity [21]?
Answer: 37.6%

Question: What about the Activity [22] of the same molecule?
Answer: 58%
